Reference: ChEMBL document CHEMBL4257565, “A phenotypic approach to the discovery of compounds that promote non-amyloidogenic processing of the amyloid precursor protein: Toward a new profile of indirect β-secretase inhibitors” (Eur J Med Chem, 2018)
pIC50: −log10 of the molar value. Activity calls are given as the source filed them. The calls are words filed in the database; no cut-off is given here.

Experiments:
[1] = target: T1, Beta-secretase 1 (Homo sapiens, UniProt P56817); experiment: Inhibition of BACE1 in human SH-SY5Y cells harboring wild type APP695 assessed as increase in alphaCTF level at 3 uM by Western blot method relative to chloroquine; type: cell-based
T1 sequence (P56817 whole entry, the tested form may be a part): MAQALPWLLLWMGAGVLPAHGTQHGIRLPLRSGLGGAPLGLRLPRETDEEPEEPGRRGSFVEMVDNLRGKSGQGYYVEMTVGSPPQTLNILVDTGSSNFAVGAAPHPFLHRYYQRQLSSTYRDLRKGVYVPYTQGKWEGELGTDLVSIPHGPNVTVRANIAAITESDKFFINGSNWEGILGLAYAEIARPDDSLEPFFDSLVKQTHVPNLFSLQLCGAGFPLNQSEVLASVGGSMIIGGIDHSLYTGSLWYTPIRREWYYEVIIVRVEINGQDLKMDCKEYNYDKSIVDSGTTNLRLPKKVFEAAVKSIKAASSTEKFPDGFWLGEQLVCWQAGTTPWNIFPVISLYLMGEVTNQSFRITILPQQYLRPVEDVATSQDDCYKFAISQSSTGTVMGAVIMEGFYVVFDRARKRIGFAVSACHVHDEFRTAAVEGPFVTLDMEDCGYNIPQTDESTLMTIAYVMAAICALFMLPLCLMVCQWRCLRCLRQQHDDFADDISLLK
Procedure, shortened: (§1)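 APP C-terminal fragments (αCTFs and AICD) were detected by Western blot and scored as band intensity. Compounds were tested at 1, 3 and 10 µM.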

[2] = target: T1, Beta-secretase 1; experiment: Inhibition of BACE1 in human SH-SY5Y cells harboring wild type APP695 assessed as reduction in amyloid beta (1 to 40) level after 24 hrs by ELISA method; type: cell-based
Procedure, shortened: (§2)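 Aβ1-40 and Aβ1-42 levels were measured by ELISA in APPwt-expressing SH-SY5Y cells after compound treatment.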

[3] = target: T1, Beta-secretase 1; experiment: Inhibition of BACE1 in human SH-SY5Y cells harboring wild type APP695 assessed as increase in AICD level at 3 uM by Western blot method relative to chloroquine; type: cell-based; procedure, shortened: as §1
[4] = target: T1, Beta-secretase 1; experiment: Inhibition of BACE1 in human SH-SY5Y cells harboring wild type APP695 assessed as reduction in amyloid beta (1 to 42) level up to 5 uM after 24 hrs by ELISA; type: cell-based; procedure, shortened: as §2
[5] = target: T1, Beta-secretase 1; experiment: Inhibition of BACE1 in human SH-SY5Y cells harboring wild type APP695 assessed as accumulation of APP-CTF level up to 5 uM after 24 hrs by ELISA; type: cell-based
[6] = target: T1, Beta-secretase 1; experiment: Inhibition of BACE1 in human SH-SY5Y cells harboring wild type APP695 assessed as reduction in sAPPbeta level up to 5 uM after 24 hrs by DAPI staining based electro-chemiluminescence immunoassay; type: cell-based
[7] = target: T1, Beta-secretase 1; experiment: Inhibition of BACE1 in human SH-SY5Y cells harboring wild type APP695 assessed as accumulation of AICD level up to 5 uM after 24 hrs by ELISA; type: cell-based
[8] = target: T1, Beta-secretase 1; experiment: Inhibition of BACE1 in human SH-SY5Y cells harboring wild type APP695 assessed as reduction in amyloid beta (1 to 40) level up to 5 uM after 24 hrs by ELISA; type: cell-based; procedure, shortened: as §2
[9] = system: Primary neuron; experiment: Inhibition of autophagy in C57BL6 mouse primary neuronal cells assessed as increase in p62 expression up to 5 uM after 24 hrs by DAPI staining based immunofluorescence assay; type: functional
Procedure, shortened: (§3)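 Autophagy markers were quantified against control: p62 expression and lipidation of LC3-I into LC3-II. Accumulation of p62- and LC3-positive vesicles was scored by immunofluorescence. This was done in SY5Y-APPwt cells and primary neurons.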

[10] = target: Beta-secretase 1 (Mus musculus) (UniProt P56818); experiment: Inhibition of BACE1 in C57BL6 mouse primary neuronal cells assessed as increase in mature APP level up to 5 uM after 24 hrs by DAPI staining based immunofluorescence assay relative to control
Beta-secretase 1 (Mus musculus), sequence (P56818 whole entry): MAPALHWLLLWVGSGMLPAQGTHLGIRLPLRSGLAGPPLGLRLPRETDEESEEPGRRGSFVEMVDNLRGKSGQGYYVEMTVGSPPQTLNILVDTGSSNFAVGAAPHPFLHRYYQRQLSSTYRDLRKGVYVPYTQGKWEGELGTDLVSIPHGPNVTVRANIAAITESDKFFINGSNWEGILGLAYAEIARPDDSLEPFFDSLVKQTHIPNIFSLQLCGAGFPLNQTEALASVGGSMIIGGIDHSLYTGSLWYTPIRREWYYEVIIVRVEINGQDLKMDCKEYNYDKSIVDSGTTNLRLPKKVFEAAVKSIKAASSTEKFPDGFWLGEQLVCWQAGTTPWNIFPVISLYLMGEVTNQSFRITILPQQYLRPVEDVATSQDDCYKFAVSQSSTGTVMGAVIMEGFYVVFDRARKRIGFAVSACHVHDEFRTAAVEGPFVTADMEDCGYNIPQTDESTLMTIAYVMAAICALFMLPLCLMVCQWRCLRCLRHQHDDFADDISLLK

[11] = target: Beta-secretase 1 (Mus musculus) (UniProt P56818); experiment: Inhibition of BACE1 in C57BL6 mouse primary neuronal cells assessed as accumulation of AICD level up to 5 uM after 24 hrs by DAPI staining based immunofluorescence assay
[12] = system: SH-SY5Y; experiment: Inhibition of alpha secretase in human SH-SY5Y cells harboring wild type APP695 assessed as increase in sAPPalpha level up to 5 uM after 24 hrs by DAPI staining based electro-chemiluminescence immunoassay; type: cell-based
[13] = system: Primary neuron; experiment: Inhibition of autophagy in C57BL6 mouse primary neuronal cells assessed as increase in lipidation of LC3-1 to LC3-2 up to 5 uM after 24 hrs by DAPI staining based immunofluorescence assay; type: functional; procedure, shortened: as §3
[14] = system: SH-SY5Y; experiment: Inhibition of autophagy in human SH-SY5Y cells harboring wild type APP695 assessed as increase in p62 expression up to 5 uM after 24 hrs by DAPI staining based immunofluorescence assay; type: functional, cell-based; procedure, shortened: as §3
[15] = system: SH-SY5Y; experiment: Cytotoxicity against human SH-SY5Y cells harboring wild type APP695 assessed as reduction in cell viability after 24 hrs by LDH assay; type: cell-based
[16] = target: T1, Beta-secretase 1; experiment: Inhibition of BACE1 in human SH-SY5Y cells harboring wild type APP695 assessed as increase in mature APP level up to 5 uM after 24 hrs by ELISA; type: cell-based; details: in the assay text read “by Western blot” for “by ELISA”
Procedure, shortened: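 Full-length APP was resolved and detected with APP-C17 antiserum as two bands. The 110 kDa band is the immature, neosynthesized form and the 115 kDa band is the mature, glycosylated form. Both bands were quantified against the control condition. This was done in SH-SY5Y-APPwt cells and in primary neuronal cultures.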

[17] = target: Beta-secretase 1 (Mus musculus) (UniProt P56818); experiment: Inhibition of BACE1 in C57BL6 mouse primary neuronal cells assessed as accumulation of APP-CTF level up to 5 uM after 24 hrs by DAPI staining based immunofluorescence assay
[18] = target: T1, Beta-secretase 1; experiment: Inhibition of recombinant human BACE1 at 10 uM using Mca-S-E-[…]-L-D-AEF-R-K(Dnp)-R-R-NH2 as substrate after 60 mins by fluorescence assay relative to control
Procedure, shortened: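 BACE-1 enzymatic activity was followed by cleavage of the fluorogenic peptide Mca-S-E-V-N-L-D-AE-F-R-K(Dnp)-R-R-NH2.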

[19] = Cytotoxicity against C57BL6 mouse primary neuronal cells assessed as reduction in cell viability after 24 hrs by LDH assay; type: cell-based; details: primary neuron
[20] = system: SH-SY5Y; experiment: Inhibition of autophagy in human SH-SY5Y cells harboring wild type APP695 assessed as increase in lipidation of LC3-1 to LC3-2 up to 5 uM after 24 hrs by DAPI staining based immunofluorescence assay; type: functional, cell-based; procedure, shortened: as §3

Structure (SMILES) | fold change (FC) [1] | pIC50 [2] | fold change (FC) [3] | other results
CN(C)Cc1ccccc1-c1ccc(NCCCCN2CCCCC2)c(OCCN2CCCCC2)c1 | 4.2 | 5.77 | 3 | 
CN(C)Cc1ccccc1-c1ccc(NCCN2CCCCC2)c(OCCN2CCCCC2)c1 | 5 | 5.85 | 4.8 | 
c1ccc(-c2ccc(NCCCN3CCCCC3)c(OCCN3CCCCC3)c2)cc1 | 2.4 | 5.28 | 2.1 | 
CN(C)Cc1ccccc1-c1ccc(NCCN2CCCCC2)c(OCCCN2CCCCC2)c1 | 4.5 | 5.70 | 3.4 | 
CN(C)Cc1ccccc1-c1cccc(OCCN2CCCCC2)c1 | 0.6 | 5.82 | 0.7 | 
c1cc(-c2ccc(NCCCN3CCCCC3)c(OCCN3CCCCC3)c2)ccc1CN1CCCCC1 | 2.6 | 5.68 | 2.5 | 
c1ccc(-c2cccc(OCCN3CCCCC3)c2)cc1 | 0.1 | 5.04 | 0.2 | 
CN(C)Cc1ccn(-c2ccc(NCCCN3CCCCC3)c(OCCN3CCCCC3)c2)c1 | 3.6 | 5.30 | 2 | 
CN(C)Cc1ccccc1-c1ccc(NCCCN2CCCCC2)c(OCCC2CCCCC2)c1 | 0.1 | 5.68 | 0.1 | inhibition [4]: Active; inhibition [5]: inactive; inhibition [6]: Active; inhibition [7]: inactive; inhibition [8]: Active; inhibition [9]: inactive; inhibition [10]: inactive; inhibition [11]: inactive; inhibition [12]: Active; inhibition [13]: inactive; inhibition [14]: inactive; Activity [15]: Non-Toxic; inhibition [16]: inactive; inhibition [17]: inactive; inhibition [18]: < 10%; Activity [19]: Non-Toxic; inhibition [20]: inactive
CN(C)Cc1ccccc1-c1ccc(NCCN2CCCCC2)c(OCCCCN2CCCCC2)c1 | 4.4 |  | 4.8 | 
